Published values pooled from the literature.
Protocols differ between the studies behind these lines.
Target: Serine/threonine-protein kinase 17B (STK17B, Homo sapiens, UniProt O94768)
Residues used in one study (O94768 1-372): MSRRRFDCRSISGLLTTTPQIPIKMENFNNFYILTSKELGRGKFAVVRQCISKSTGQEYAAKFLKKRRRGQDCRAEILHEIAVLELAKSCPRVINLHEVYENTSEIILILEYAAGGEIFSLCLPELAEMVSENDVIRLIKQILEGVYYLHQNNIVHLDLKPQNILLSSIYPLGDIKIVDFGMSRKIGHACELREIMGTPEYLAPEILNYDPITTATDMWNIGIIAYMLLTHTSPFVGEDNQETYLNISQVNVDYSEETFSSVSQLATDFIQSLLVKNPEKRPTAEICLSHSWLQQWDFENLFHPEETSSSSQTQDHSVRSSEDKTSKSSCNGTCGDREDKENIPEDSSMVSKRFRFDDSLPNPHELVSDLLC

For Nc1ncnc2occ(-c3ccc(NC(=O)Nc4cc(C(F)(F)F)ccc4F)cc3)c12, the remaining signal was 94% (cell-free assay; 20 µM).
For C[C@H](NC(=O)c1cnc2n1[C@](C)(Cc1ccc(C#N)cc1)C(=O)N2c1cc(Cl)c(F)c(Cl)c1)C(=O)NC1(c2ccccn2)CC1, the remaining binding was 100% (cell-free assay; competition with immobilised ligand; 1 µM).
For Cc1nn(CC(F)(F)F)cc1Nc1ncc(Br)c(NCCCNC(=O)C2CCC2)n1, the remaining activity was 5% (enzyme activity; inhibitor; radiometric; 1 µM).
The remaining activity of Cc1ccc(C(=O)Nc2ccc(CN3CCN(C)CC3)c(C(F)(F)F)c2)cc1C#Cc1cnc2cccnn12 is reported as 100% (enzyme activity; 23.5 nM).
The remaining binding of Cc1nc(N2CC[C@@H](O)C2)ncc1-c1cc(C(F)(F)F)cc2[nH]ncc12 is reported as 99% (cell-free assay; competition with immobilised ligand; 1 µM).
The remaining activity of NS(=O)(=O)c1ccc(CNc2nc(Nc3cccc(NC(=O)N4CCCC4)c3)ncc2Br)cc1 is reported as 23% (enzyme activity; inhibitor; radiometric; 1 µM).
With CCN1CCC2(CC1)NC(=O)c1c(c3ccc(Cl)c(Cl)c3n1C)C2C#N (racemic) the ΔTm was 1 °C (thermal stability; DSF; 10 µM).
COc1cc(Cl)c(C(=O)N[C@@H](CN[C@H]2CC[C@@H](N)CC2)Cc2ccc(C#N)cc2)cc1-c1ccc(CN[C@H](C)c2ccc(C)cc2)o1 gave a remaining activity of 94% (enzyme activity; inhibitor; 1 µM).
For CS(=O)(=O)Nc1cccc(-c2csc(NC(=O)CSc3nc4nccnc4c(=O)n3CCc3ccccc3)n2)c1, the inhibition was 4% (enzyme activity; inhibitor; 10 µM).
For Cc1nn(CC(F)(F)F)cc1Nc1ncc(Br)c(NCCc2cnc[nH]2)n1, the remaining activity was 12% (enzyme activity; inhibitor; radiometric; 1 µM).
The inhibition of CN1CC(Oc2cnc(C#N)cc2-c2ccn3nc(NC(=O)C4CC4)cc3c2)C1 is reported as -4% (enzyme activity; inhibitor; 1 µM).
O=C(CSc1nc2nccnc2c(=O)n1CCc1ccccc1)Nc1nccs1 gave an inhibition of 11% (enzyme activity; inhibitor; 10 µM).
With Cc1nn(CC(F)(F)F)cc1Nc1nccc(NCc2ccc(S(N)(=O)=O)cc2)n1 the remaining activity was 92% (enzyme activity; inhibitor; radiometric; 1 µM).
The remaining binding of O=C(Nc1cccnn1)N1CC(C/C=C/c2cncc(Oc3ccc(C(F)(F)F)cn3)n2)C1 is reported as 100% (cell-free assay; competition with immobilised ligand; 1 µM).
